According to ChEMBL document CHEMBL1806477, “Discovery of novel imidazo[1,2-a]pyridines as inhibitors of the insulin-like growth factor-1 receptor tyrosine kinase” (Bioorg Med Chem Lett, 2011):
pIC50: −log10 of the molar value. Each block holds one compound with its values, some of them ahead of it.

Tests used:
[1] = molecular target: T1, Insulin-like growth factor 1 receptor (Homo sapiens, UniProt P08069); assay: Inhibition of IGF1R
[2] = molecular target: Cyclin-dependent kinase 2 (Homo sapiens, UniProt P24941); assay: Inhibition of CDK2
[3] = molecular target: T1, Insulin-like growth factor 1 receptor; assay: Inhibition of IGF1-induced autophosphorylation of human recombinant IGF1R expressed in mouse fibroblasts by high throughput assay
[4] = molecular target: T2, Insulin receptor (Homo sapiens, UniProt P06213); assay: Inhibition of insulin-induced autophosphorylation of human insulin receptor expressed in CHO cells; type: cell-based
Summary of the method: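 CHO cells transfected with the human insulin receptor gene, stimulated with insulin; the read-out is inhibition of receptor auto-phosphorylation.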

[5] = Oral bioavailability in Han Wistar rat at 10 umol/kg; type: ADME, organism-based; conditions: in vivo
[6] = Intrinsic clearance in human hepatocytes assessed per 10^6 cells; type: ADME, cell-based, Liver, Hepatocyte
[7] = molecular target: T3, Mitogen-activated protein kinase 15 (Homo sapiens) (UniProt Q8TD08); assay: Inhibition of ERK8 at 1 uM
T3 sequence (whole entry): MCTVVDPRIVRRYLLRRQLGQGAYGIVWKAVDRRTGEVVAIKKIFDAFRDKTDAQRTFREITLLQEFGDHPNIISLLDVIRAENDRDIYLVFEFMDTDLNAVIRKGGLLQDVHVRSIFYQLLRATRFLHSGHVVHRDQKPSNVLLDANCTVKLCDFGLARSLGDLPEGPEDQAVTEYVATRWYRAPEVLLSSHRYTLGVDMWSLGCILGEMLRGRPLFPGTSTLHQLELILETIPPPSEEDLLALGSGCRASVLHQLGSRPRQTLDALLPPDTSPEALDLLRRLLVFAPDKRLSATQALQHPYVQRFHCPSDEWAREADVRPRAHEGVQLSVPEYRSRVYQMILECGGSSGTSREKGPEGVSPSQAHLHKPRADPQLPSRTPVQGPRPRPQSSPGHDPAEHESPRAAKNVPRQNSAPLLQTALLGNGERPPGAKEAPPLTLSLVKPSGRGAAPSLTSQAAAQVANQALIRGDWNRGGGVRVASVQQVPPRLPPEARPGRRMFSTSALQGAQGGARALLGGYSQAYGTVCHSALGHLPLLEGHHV

[8] = Intrinsic clearance in dog hepatocytes assessed per 10^6 cells; type: ADME, cell-based, Canis lupus familiaris, Liver, Hepatocyte
[9] = molecular target: T2, Insulin receptor; assay: Inhibition of insulin receptor
[10] = Volume of distribution at steady state in Han Wistar rat at 4 umol/kg, iv and 10 umol/kg, po; type: ADME, organism-based; conditions: in vivo, read-out: Vdss
Summary of the method: (§1)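 Male Han Wistar rats, each given an intravenous dose and a separate oral dose; parameters derived from the plasma concentration profiles.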

[11] = Intrinsic clearance in mouse hepatocytes assessed per 10^6 cells; type: ADME, cell-based, Liver, Hepatocyte
[12] = Terminal half life in Beagle dog at 0.8 umol/kg, iv and 10 umol/kg, po; type: ADME, organism-based, Canis lupus familiaris; conditions: in vivo, read-out: beta t1/2 (converted)
Summary of the method: (§2)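 Values are means from two beagle dogs, one male and one female, each given an intravenous dose and an oral dose.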

[13] = Terminal half life in nude mouse at 4 umol/kg, iv and 10 umol/kg, po; type: ADME, organism-based; conditions: in vivo, read-out: beta t1/2 (converted)
[14] = Plasma clearance in Beagle dog at 0.8 umol/kg, iv and 10 umol/kg, po; type: ADME, organism-based, Canis lupus familiaris; summary of the method: as §2
[15] = Volume of distribution at steady state in nude mouse at 4 umol/kg, iv and 10 umol/kg, po; type: ADME, organism-based; conditions: in vivo, read-out: Vdss
[16] = Plasma clearance in nude mouse at 4 umol/kg, iv and 10 umol/kg, po; type: ADME, organism-based
[17] = Oral bioavailability in nude mouse at 10 umol/kg; type: ADME, organism-based; conditions: in vivo
[18] = Oral bioavailability in Beagle dog at 10 umol/kg; type: ADME, organism-based, Canis lupus familiaris; conditions: in vivo; summary of the method: as §2
[19] = Intrinsic clearance in rat hepatocytes assessed per 10^6 cells; type: ADME, cell-based, Liver, Hepatocyte
[20] = Plasma clearance in Han Wistar rat at 4 umol/kg, iv and 10 umol/kg, po; type: ADME, organism-based; summary of the method: as §1
[21] = molecular target: Mitogen-activated protein kinase 8 (Homo sapiens) (UniProt P45983); assay: Inhibition of JNK1 at 1 uM
[22] = molecular target: Mitogen-activated protein kinase 9 (Homo sapiens) (UniProt P45984); assay: Inhibition of JNK2 at 1 uM
[23] = Terminal half life in Han Wistar rat at 4 umol/kg, iv and 10 umol/kg, po; type: ADME, organism-based; conditions: in vivo, read-out: beta t1/2 (converted); summary of the method: as §1
[24] = Volume of distribution at steady state in Beagle dog at 0.8 umol/kg, iv and 10 umol/kg, po; type: ADME, organism-based, Canis lupus familiaris; conditions: in vivo, read-out: Vdss; summary of the method: as §2

T1 sequence (P08069 31-736 limits assumed): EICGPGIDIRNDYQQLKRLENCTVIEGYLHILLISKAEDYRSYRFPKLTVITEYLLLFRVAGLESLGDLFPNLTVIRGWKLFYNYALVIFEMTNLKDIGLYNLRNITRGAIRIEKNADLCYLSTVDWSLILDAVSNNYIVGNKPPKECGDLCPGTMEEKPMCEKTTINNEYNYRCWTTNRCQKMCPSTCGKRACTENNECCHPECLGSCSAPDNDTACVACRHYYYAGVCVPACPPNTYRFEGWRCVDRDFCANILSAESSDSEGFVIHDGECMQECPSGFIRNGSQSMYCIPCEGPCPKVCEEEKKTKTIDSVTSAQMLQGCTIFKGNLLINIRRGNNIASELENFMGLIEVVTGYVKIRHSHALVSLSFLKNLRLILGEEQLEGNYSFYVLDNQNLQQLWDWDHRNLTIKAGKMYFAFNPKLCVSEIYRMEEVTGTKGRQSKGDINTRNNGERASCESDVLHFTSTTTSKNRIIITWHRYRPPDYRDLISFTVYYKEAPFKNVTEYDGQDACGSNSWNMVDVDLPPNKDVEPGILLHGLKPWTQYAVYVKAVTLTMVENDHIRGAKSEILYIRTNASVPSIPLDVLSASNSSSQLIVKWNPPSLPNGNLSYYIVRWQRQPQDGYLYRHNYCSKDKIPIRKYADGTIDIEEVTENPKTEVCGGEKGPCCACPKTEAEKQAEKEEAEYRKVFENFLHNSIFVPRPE
T1 sequence (P08069 741-1367 limits assumed): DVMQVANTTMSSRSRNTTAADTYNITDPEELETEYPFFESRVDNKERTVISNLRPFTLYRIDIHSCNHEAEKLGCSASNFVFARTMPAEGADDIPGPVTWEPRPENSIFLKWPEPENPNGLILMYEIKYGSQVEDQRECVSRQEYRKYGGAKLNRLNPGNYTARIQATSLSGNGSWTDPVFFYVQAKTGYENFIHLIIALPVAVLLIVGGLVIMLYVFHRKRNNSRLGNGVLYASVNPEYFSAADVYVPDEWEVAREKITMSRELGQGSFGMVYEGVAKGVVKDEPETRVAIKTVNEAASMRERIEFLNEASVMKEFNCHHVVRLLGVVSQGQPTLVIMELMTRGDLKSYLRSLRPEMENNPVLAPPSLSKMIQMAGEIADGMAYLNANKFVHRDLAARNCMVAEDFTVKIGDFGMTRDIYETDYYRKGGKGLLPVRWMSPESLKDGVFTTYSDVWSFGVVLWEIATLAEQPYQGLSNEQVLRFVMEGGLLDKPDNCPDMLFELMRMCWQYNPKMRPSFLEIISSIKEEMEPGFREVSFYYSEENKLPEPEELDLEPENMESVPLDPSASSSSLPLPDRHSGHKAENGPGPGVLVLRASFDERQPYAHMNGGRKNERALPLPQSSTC
T2 sequence (P06213 28-758 limits assumed): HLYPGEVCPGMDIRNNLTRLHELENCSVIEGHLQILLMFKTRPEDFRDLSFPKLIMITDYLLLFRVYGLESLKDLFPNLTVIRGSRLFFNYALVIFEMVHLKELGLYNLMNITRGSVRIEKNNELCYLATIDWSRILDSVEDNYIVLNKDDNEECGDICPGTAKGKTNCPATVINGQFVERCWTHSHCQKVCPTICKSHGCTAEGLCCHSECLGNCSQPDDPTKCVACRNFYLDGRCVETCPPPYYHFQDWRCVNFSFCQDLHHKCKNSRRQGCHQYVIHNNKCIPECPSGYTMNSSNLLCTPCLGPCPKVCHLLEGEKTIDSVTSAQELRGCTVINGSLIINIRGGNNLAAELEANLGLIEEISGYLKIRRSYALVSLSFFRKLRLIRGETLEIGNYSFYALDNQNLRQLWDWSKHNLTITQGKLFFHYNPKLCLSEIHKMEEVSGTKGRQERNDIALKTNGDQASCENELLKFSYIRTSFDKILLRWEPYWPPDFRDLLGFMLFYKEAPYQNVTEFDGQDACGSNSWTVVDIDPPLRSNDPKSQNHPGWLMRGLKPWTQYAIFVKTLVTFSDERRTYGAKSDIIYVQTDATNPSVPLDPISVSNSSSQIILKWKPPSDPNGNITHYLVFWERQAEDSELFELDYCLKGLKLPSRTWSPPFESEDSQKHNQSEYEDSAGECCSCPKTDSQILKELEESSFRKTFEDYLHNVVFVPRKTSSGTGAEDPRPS
T2 sequence (P06213 763-1382 limits assumed): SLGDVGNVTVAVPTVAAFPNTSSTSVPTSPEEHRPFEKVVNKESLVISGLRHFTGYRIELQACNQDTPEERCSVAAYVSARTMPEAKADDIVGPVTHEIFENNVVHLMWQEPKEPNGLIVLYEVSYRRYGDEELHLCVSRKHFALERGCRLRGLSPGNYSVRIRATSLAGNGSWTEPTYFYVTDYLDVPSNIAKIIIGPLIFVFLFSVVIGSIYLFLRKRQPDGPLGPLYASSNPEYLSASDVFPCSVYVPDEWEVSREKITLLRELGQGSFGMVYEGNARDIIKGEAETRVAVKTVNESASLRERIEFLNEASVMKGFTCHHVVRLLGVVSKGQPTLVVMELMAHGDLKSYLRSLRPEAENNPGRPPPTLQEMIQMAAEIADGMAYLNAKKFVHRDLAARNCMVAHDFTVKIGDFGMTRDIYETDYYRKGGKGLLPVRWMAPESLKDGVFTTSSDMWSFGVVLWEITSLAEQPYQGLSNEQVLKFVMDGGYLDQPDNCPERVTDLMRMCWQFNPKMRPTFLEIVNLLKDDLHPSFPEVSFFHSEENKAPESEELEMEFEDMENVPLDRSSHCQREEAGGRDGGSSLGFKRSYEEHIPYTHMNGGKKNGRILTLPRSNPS
Chain of Mitogen-activated protein kinase 9 (Homo sapiens) (P45984 whole entry, looked up): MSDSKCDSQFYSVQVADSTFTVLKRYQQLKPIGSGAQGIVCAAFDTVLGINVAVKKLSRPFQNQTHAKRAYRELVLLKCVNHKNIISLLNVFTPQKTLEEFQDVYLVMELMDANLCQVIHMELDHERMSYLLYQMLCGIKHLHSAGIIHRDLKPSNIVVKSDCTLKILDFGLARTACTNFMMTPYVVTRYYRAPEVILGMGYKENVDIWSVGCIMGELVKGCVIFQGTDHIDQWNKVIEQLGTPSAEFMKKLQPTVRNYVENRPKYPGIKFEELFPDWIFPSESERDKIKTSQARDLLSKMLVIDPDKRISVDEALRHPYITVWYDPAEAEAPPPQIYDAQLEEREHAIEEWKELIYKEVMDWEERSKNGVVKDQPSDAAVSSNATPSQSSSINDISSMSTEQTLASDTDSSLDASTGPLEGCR
Chain of Mitogen-activated protein kinase 8 (Homo sapiens) (P45983 whole entry): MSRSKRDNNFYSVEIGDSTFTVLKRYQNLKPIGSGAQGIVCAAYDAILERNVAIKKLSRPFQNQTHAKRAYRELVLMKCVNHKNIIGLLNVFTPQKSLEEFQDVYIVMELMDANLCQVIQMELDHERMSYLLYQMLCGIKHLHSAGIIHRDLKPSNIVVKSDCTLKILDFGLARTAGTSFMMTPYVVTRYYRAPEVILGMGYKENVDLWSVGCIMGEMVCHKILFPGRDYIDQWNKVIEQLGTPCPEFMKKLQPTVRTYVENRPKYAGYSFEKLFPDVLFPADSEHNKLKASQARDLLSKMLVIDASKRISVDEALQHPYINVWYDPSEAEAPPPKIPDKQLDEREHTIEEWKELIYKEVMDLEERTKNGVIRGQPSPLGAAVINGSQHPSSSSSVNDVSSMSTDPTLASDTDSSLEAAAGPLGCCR

pIC50 [1]: 6.57
pIC50 [2]: 7.11
Structure (SMILES): CC(=O)N1CCN(c2ccc(Nc3nccc(-c4cnc5ccccn45)n3)cc2)CC1

pIC50 [1]: 6.35
pIC50 [3]: 5.87
pIC50 [2]: < 4.00
Structure (SMILES): COc1cc(N2CCN(C(C)=O)CC2)ccc1Nc1nccc(-c2cnc3ccccn23)n1

pIC50 [2]: 4.80
Structure (SMILES): COc1cc(N2CCN(C(C)=O)CC2)ccc1Nc1ncc(C(F)(F)F)c(-c2cnc3ccccn23)n1

pIC50 [1]: 7.05
pIC50 [3]: 6.89
pIC50 [2]: 5.57
Structure (SMILES): COc1cc(N2CCN(C(C)=O)CC2)ccc1Nc1ncc(F)c(-c2cnc3ccccn23)n1

pIC50 [1]: 8.52
pIC50 [3]: 8.05
pIC50 [2]: 5.96
Structure (SMILES): COc1cc(N2CCN(C(C)=O)CC2)ccc1Nc1ncc(Br)c(-c2cnc3ccccn23)n1

pIC50 [3]: 7.04
pIC50 [2]: 5.00
Structure (SMILES): COc1cc(N2CCN(C(C)=O)CC2)ccc1Nc1ncc(C)c(-c2cnc3ccccn23)n1

pIC50 [3]: 6.72
pIC50 [2]: 4.28
Structure (SMILES): COc1cc(N2CCN(C(C)=O)CC2)ccc1Nc1ncc(OC)c(-c2cnc3ccccn23)n1

pIC50 [3]: 6.77
pIC50 [2]: 4.57
Structure (SMILES): COc1cc(N2CCN(C(C)=O)CC2)ccc1Nc1ncc(C#N)c(-c2cnc3ccccn23)n1

pIC50 [1]: 5.90
pIC50 [2]: 9.00
Structure (SMILES): NS(=O)(=O)c1ccc(Nc2nccc(-c3cnc4ccccn34)n2)cc1

pIC50 [4]: 7.92
bioavailability [5]: 49%
hepatocyte CLint [6]: 6.9 µL/min/1e6 cells
hepatocyte CLint [8]: 6.7 µL/min/1e6 cells
pIC50 [9]: 8.05
Vd [10]: 0.7 L/kg
hepatocyte CLint [11]: 32 µL/min/1e6 cells
half-life [12]: 5.5 h
half-life [13]: 0.9 h
clearance [14]: 4.7 mL/min/kg
pIC50 [2]: 5.96
Vd [15]: 0.8 L/kg
clearance [16]: 15 mL/min/kg
bioavailability [17]: 36%
bioavailability [18]: 30%
hepatocyte CLint [19]: 15 µL/min/1e6 cells
clearance [20]: 6.5 mL/min/kg
inhibition [21]: > 80%
inhibition [22]: > 80%
half-life [23]: 4.6 h
Vd [24]: 1.9 L/kg
Structure (SMILES): COc1cc(N2CCN(C(C)=O)CC2)ccc1Nc1ncc(Cl)c(-c2cnc3ccccn23)n1
inhibition [7]: > 80%
